The results in this text go back to ChEMBL document CHEMBL3797200, “Mohangic Acids A-E, p-Aminoacetophenonic Acids from a Marine-Mudflat-Derived Streptomyces sp” (J Nat Prod, 2016).

Activity calls are given as the source filed them. The calls are words filed in the database; no cut-off is given here.

The test system of one data set is Kocuria rhizophila. Kind of data set: Antibacterial activity against Kocuria rhizophila. Format: functional.
Data set [1] in a line: Cytotoxicity against human SKHEP1 cells after 72 hrs by SRB assay. Particulars: SK-HEP1, 72 h. It counts as functional, cell-based. (In general: Sulforhodamine B stains cellular protein and so reports cell mass.)
The next data set concerns Bacillus subtilis. Kind of data set: Antibacterial activity against Bacillus subtilis. Format: functional.
The nature of data set [2]: Cytotoxicity against human SNU638 cells after 72 hrs by SRB assay. It counts as functional, cell-based. Particulars: SNU-638, 72 h.
The test system of the next data set is Escherichia coli. Kind of data set: Antibacterial activity against Escherichia coli. Format: functional.
In another data set the test system is Staphylococcus aureus. Kind of data set: Antibacterial activity against Staphylococcus aureus. Format: functional.
Another data set deals with K562. Kind of data set: Cytotoxicity against human K562 cells after 72 hrs by SRB assay. Format: functional, cell-based. Particulars: K562, 72 h.
A further data set deals with A549. The data set can be described thus: Cytotoxicity against human A549 cells after 72 hrs by SRB assay. It counts as functional, cell-based. The conditions noted are these: A549, 72 h.
The next data set deals with Salmonella enterica. Kind of data set: Antibacterial activity against Salmonella enterica. Format: functional.
For data set [3], the species on record is Mus musculus. Kind of data set: Induction of Quinone reductase activity in mouse Hepa1c1c7 cells at 20 uM after 24 hrs by MTT assay relative to control. Format: cell-based. The method, boiled down: (§1)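 Hepa-1c1c7 murine hepatoma cells plated at 20 000 cells/mL, grown 24 h (37 °C, 5% CO2), then compound-treated 24 h; vehicle 0.1% DMSO, β-naphthoflavone 2 μM positive control. Lysis in Tris/NaCl/MgCl2/0.5% NP-40, then FAD, G6P/G6PDH, NADP, MTT, menadione mix, 10 min; MTT reduction at 610 nm, crystal violet protein on parallel plates; SA = (MTTabs/CVabs)×3345, nmol/min/mg; mean ± SD of four determinations.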
Background: Formazan colour is commonly taken as a measure of viable cells.

Data set [4] can be described thus: Cytotoxicity against human HCT116 cells after 72 hrs by SRB assay. It counts as functional, cell-based. Particulars: HCT-116, 72 h.
Another data set relates to Candida albicans. The data set can be described thus: Antifungal activity against Candida albicans. Format: functional.
Another data set deals with Aspergillus fumigatus. Kind of data set: Antifungal activity against Aspergillus fumigatus. It counts as functional.
A further data set deals with Proteus hauseri. Kind of data set: Antibacterial activity against Proteus hauseri. It counts as functional.
The test system of the next data set is MDA-MB-231. Kind of data set: Cytotoxicity against human MDA-MB-231 cells after 72 hrs by SRB assay. It counts as functional, cell-based. The conditions noted are these: MDA-MB-231, 72 h.
Data set [5] is filed under the species Mus musculus. The data set can be described thus: Induction of Quinone reductase activity in mouse Hepa1c1c7 cells at 5 uM after 24 hrs by MTT assay relative to control. It counts as cell-based. The method, boiled down:
as §1

The species named for data set [6] is Mus musculus. The data set can be described thus: Induction of Quinone reductase activity in mouse Hepa1c1c7 cells at 10 uM after 24 hrs by MTT assay relative to control. It counts as cell-based. Put shortly: as §1
A short description of data set [7]: Cytotoxicity against mouse Hepa1c1c7 cells. Format: cell-based.
The species named for data set [8] is Mus musculus. Kind of data set: Induction of Quinone reductase activity in mouse Hepa1c1c7 cells at 30 uM after 24 hrs by MTT assay relative to control. It counts as cell-based. The method, boiled down: as §1
For data set [9], the species on record is Mus musculus. Kind of data set: Induction of Quinone reductase activity in mouse Hepa1c1c7 cells after 24 hrs by MTT assay. Format: cell-based. The method, boiled down:
as §1

Data set [10] is filed under the species Mus musculus. The data set can be described thus: Induction of Quinone reductase activity in mouse Hepa1c1c7 cells at 2 uM after 24 hrs by MTT assay relative to control. Format: cell-based. Put shortly:
as §1

Broadly, the MIC is the lowest concentration that inhibits growth of the organism. Read a high MIC as a less susceptible organism. A word on the IC50: it is the concentration at which inhibition is half-maximal. As to `CC(=O)Nc1ccc(C(=O)C[C@@H](O)[C@H](C)C[C@@H](C)[C@H](O)[C@H](C)/C=C/C=C/C=C/[C@H](O)CC(=O)O)cc1`, the MIC against Kocuria rhizophila, with Bacillus subtilis, with Escherichia coli, against Staphylococcus aureus, against Salmonella enterica and in the data set on Candida albicans was above 128 µM in each case. Besides, the MIC in the data set on Aspergillus fumigatus and in the data set on Proteus hauseri was above 128 µM each time. Moreover, the IC50 (in data set [1]; in data set [2]; with K562; in the data set with A549; in data set [4]; in the data set on MDA-MB-231) was above 10 µM in each case. In addition, the result in the data set filed under Mus musculus [3] was inactive.
Regarding `CC(=O)Nc1ccc([C@H](O)C[C@@H](O)[C@H](C)C[C@@H](C)[C@H](O)[C@H](C)/C=C/C=C/C=C/[C@H](O)CC(=O)O)cc1`, the MIC in the data set with Kocuria rhizophila, in the data set with Bacillus subtilis, against Escherichia coli, in the data set with Staphylococcus aureus, with Salmonella enterica and with Candida albicans was above 128 µM each time. Besides, the minimal inhibitory concentration (MIC) with Aspergillus fumigatus and in the data set with Proteus hauseri was above 128 µM throughout. The half-maximal inhibitory concentration (IC50) (in [1]; in [2]; in the data set with K562; in the data set on A549; in [4]; with MDA-MB-231) was above 10 µM each time. Further, the outcome in the data set listed under Mus musculus [3] was inactive.
For `C[C@H](/C=C/C=C/C=C/[C@H](O)CC(=O)O)[C@@H](O)[C@H](C)C[C@@H](C)[C@H](O)CC(=O)c1ccc(N[C@@H]2O[C@H](CO)[C@@H](O)[C@H](O)[C@H]2O)cc1`, the MIC in the data set with Kocuria rhizophila, with Bacillus subtilis, against Escherichia coli, in the data set with Staphylococcus aureus, with Salmonella enterica and in the data set with Candida albicans was above 128 µM in each case. Besides, the minimum inhibitory concentration (MIC) with Aspergillus fumigatus and in the data set with Proteus hauseri was above 128 µM throughout. Besides, the IC50 (in data set [1]; in data set [2]; in the data set on K562; with A549; in [4]; in the data set with MDA-MB-231) was above 10 µM each time. The fold change (FC) in the data set listed under Mus musculus [5] was 1.5; in the data set filed under Mus musculus [6] it was 1.8; in the data set listed under Mus musculus [8], 2.2; in the data set filed under Mus musculus [3], 2.1; in the data set filed under Mus musculus [10], 1.3. In addition, the Activity result is “Non-toxic” in data set [7] and “Dose-dependent effect” in the data set filed under Mus musculus [9].
`C[C@H](/C=C/C=C/C=C/[C@H](O)CC(=O)O)[C@@H](O)[C@H](C)C[C@@H](C)[C@H](O)CC(=O)c1ccc(N)cc1`: the minimal inhibitory concentration (MIC) against Kocuria rhizophila, with Bacillus subtilis, with Escherichia coli, against Staphylococcus aureus, with Salmonella enterica and in the data set with Candida albicans was above 128 µM in each case. In addition, the minimum inhibitory concentration (MIC) in the data set on Aspergillus fumigatus and in the data set on Proteus hauseri was above 128 µM in each case. Also, the concentration for half-maximal inhibition (IC50) (in data set [1]; in [2]; in the data set on K562; in the data set on A549; in [4]; in the data set on MDA-MB-231) was above 10 µM each time. In addition, the result in the data set listed under Mus musculus [3] was inactive.
As for `CNc1ccc(C(=O)C[C@@H](O)[C@H](C)C[C@@H](C)[C@H](O)[C@H](C)/C=C/C=C/C=C/[C@H](O)CC(=O)O)cc1`, the MIC against Kocuria rhizophila, against Bacillus subtilis, against Escherichia coli, against Staphylococcus aureus, against Salmonella enterica and with Candida albicans was above 128 µM each time. Further, the minimal inhibitory concentration (MIC) in the data set on Aspergillus fumigatus and against Proteus hauseri was above 128 µM each time. For the same molecule, the 50% inhibitory concentration (IC50) (in data set [1]; in data set [2]; with K562; in the data set with A549; in data set [4]; in the data set with MDA-MB-231) was above 10 µM each time. Also, the result in the data set listed under Mus musculus [3] was inactive.
